Measured values taken from ChEMBL document CHEMBL2086292, “Chalcogenopyrylium compounds as modulators of the ATP-binding cassette transporters P-glycoprotein (P-gp/ABCB1) and multidrug resistance protein 1 (MRP1/ABCC1)” (J Med Chem, 2012).

What was measured:
[1] = molecular target: T1, MRP1 (Multidrug resistance-associated protein 1) (Homo sapiens, UniProt P33527); experiment: Inhibition of human MRP1-mediated uptake of [3H]E2-17betaG in HEK cell membrane vesicles at 1 uM by liquid scintillation counting relative to control; assay type: cell membranes, HEK293; conditions: HEK cell membrane vesicles with human MRP1, probe [3H]E2-17betaG
Outline: (§1)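 Inside-out membrane vesicles from HEK cells stably transfected with human MRP1. Vesicle protein (2 μg) incubated in Tris-sucrose buffer pH 7.4 with 400 nM [3H]E2-17βG, 4 mM ATP or AMP and 10 mM MgCl2, 3 min at 37 °C, in duplicate; DMSO ≤1% final. Stopped by ice-cold dilution and rapid filtration, then scintillation counted. ATP-dependent uptake taken as ATP minus AMP values; inhibition reported as percent.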

[2] = system: P-glycoprotein (MDR1); experiment: P-glycoprotein-mediated transport in MDCK2-MDR1 cells assessed as permeability across apical to basolateral side at 5 uM after 1 hr; conditions: dog, MDCK-MDR1
[3] = Octanol-water partition coefficient, log P of the compound in PBS at pH 7.4 after 1 hr by shake flask method; assay type: physicochemical
Outline: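 Shake-flask method: saturated n-octanol solution shaken with an equal volume of PBS pH 7.4 for 3–5 min, then left to settle 1 h at 23 °C. Concentration in each layer measured spectrophotometrically.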

[4] = molecular target: T1, MRP1 (Multidrug resistance-associated protein 1); experiment: Inhibition of human MRP1-mediated uptake of [3H]E2-17betaG in HEK cell membrane vesicles at 10 uM by liquid scintillation counter; assay type: cell membranes, HEK293; conditions: HEK cell membrane vesicles with human MRP1, probe [3H]E2-17betaG; outline: as §1
[5] = molecular target: P-gp (ABCB1) (Homo sapiens, UniProt P08183); experiment: Induction of ATPase activity of human His10-tagged P-gp expressed in BHK cells assessed as inorganic phosphate release after 30 mins relative to control; assay type: cell-based; conditions: human His10-tagged P-gp expressed in BHK cells, read-out: FC
Outline: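 Human P-gp with C-terminal His10 tag, stably expressed in BHK cells, purified by Ni-chelate chromatography and mixed 1:1 with 10 mg/mL sheep brain phosphatidylethanolamine in TBS (10 mM Tris/HCl pH 7.4, 150 mM NaCl), then sonicated. Compound titrated, 30 min at 37 °C. Inorganic phosphate released from ATP measured. Vmax expressed as fold over basal activity; KM is the concentration giving half-maximal stimulation.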

[6] = Inhibition of P-gp expressed in MDCK2-MDR1 cells by calcein AM accumulation assay; assay type: cell-based; conditions: MDCK-II
Outline: (§2)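 MDCKII cells transfected with wild-type human MDR1, seeded at 40000 cells/well and used on day 4. Washed in DPBS with 10 mM HEPES pH 7.4, then compound in the same buffer 30 min at 37 °C. Replaced with compound plus 0.5 μg/mL calcein AM for a further 20 min. IC50 from 1:1 serial dilutions by variable-slope sigmoidal fit.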

[7] = Normalized ratio of the compound assessed as ratio of PBA/AB in absence of LSN 335984 to ratio of PBA/AB in presence of LSN 335984 in MDCK2-MDR1 cells at 5 uM after 1 hr; assay type: ADME, cell-based, Canis lupus familiaris; conditions: dog, mdck-mdr1, 1 h
Outline: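 MDCKII-MDR1 cells seeded at 50000 cells/cm² on Transwell filters, used on day 6. Preincubated 30 min with 4.3 mg/mL BSA in DPBSH, with or without 5 μM LSN 335984. Compound (5 μM) added to the apical or basolateral donor chamber and incubated 1 h at 37 °C with nutation. Donor and receiver samples quantified by LC-MS/MS. AB and BA permeabilities calculated. Normalized ratio is the BA/AB ratio without inhibitor divided by the ratio with inhibitor.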

[8] = system: P-glycoprotein (MDR1); experiment: P-glycoprotein-mediated transport in MDCK2-MDR1 cells assessed as permeability across basolateral to apical side at 5 uM after 1 hr; conditions: dog, MDCK-MDR1
[9] = molecular target: T1, MRP1 (Multidrug resistance-associated protein 1); experiment: Inhibition of human MRP1 mediated uptake of [3H]E2-17betaG in HEK cell membrane vesicles at 5 uM by liquid scintillation counting relative to control; assay type: cell membranes, HEK293; conditions: HEK cell membrane vesicles with human MRP1, probe [3H]E2-17betaG
Outline: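 Inside-out vesicles from stably transfected HEK-MRP1 cells (2 μg protein) in Tris-sucrose buffer pH 7.4 with [³H]E₂17βG 400 nM, ATP or AMP 4 mM, MgCl₂ 10 mM, 3 min at 37 °C, compound at 5 μM; DMSO ≤1%; stopped by ice-cold dilution, rapid filtration, scintillation counting; ATP-dependent uptake = ATP minus AMP; duplicate wells.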

[10] = molecular target: ATP-dependent translocase ABCB1 (Homo sapiens, UniProt P08183); experiment: Inhibition of VER-stimulated human His10-tagged P-gp ATPase activity expressed in BHK cells after 15 mins; assay type: cell-based
[11] = system: MDCK-II; experiment: Inhibition of P-gp expressed in MDCK2-MDR1 cells at 25 uM by calcein AM accumulation assay relative to LSN 335984; assay type: cell-based
Outline: as §2, with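 “min. Fluorescence read at Ex 485/Em 530 nm. Signal expressed relative to 5 μM LSN 335984, taken as complete inhibition; vehicle 0.25% DMSO.” for “min.”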

[12] = molecular target: T1, MRP1 (Multidrug resistance-associated protein 1); experiment: Inhibition of human MRP1 mediated uptake of [3H]E2-17betaG in HEK cell membrane vesicles at 30 uM by liquid scintillation counting relative to control; assay type: cell membranes, HEK293; conditions: HEK cell membrane vesicles with human MRP1, probe [3H]E2-17betaG; outline: as §1
[13] = system: MDCK-II; experiment: Inhibition of P-gp expressed in MDCK2-MDR1 cells at 5 uM by calcein AM accumulation assay relative to LSN 335984; assay type: cell-based
Outline: as §2, with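 “min. Fluorescence read at Ex 485/Em 530 nm. Signal expressed relative to 5 μM LSN 335984, taken as complete inhibition; vehicle 0.25% DMSO.” for “min.”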

[14] = Inhibition of P-gp mediated [3H]VIN efflux in MDCK2-MDR1 cells by scintillation counter; assay type: cell-based; conditions: MDCK-II
Outline: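 MDCKII-MDR1 monolayers on Transwell filters, used on day 6. Rinsed in DPBSH, then preincubated 30 min at 37 °C with compound ([…]) in BSA/DPBSH. [3H]vinblastine (0.25 μCi/mL) plus compound added basolaterally and fresh compound solution added apically. Apical buffer replaced every 10 min; apical radioactivity counted by scintillation. IC50 fitted.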

Sequence of P-gp (ABCB1) (P08183 whole entry): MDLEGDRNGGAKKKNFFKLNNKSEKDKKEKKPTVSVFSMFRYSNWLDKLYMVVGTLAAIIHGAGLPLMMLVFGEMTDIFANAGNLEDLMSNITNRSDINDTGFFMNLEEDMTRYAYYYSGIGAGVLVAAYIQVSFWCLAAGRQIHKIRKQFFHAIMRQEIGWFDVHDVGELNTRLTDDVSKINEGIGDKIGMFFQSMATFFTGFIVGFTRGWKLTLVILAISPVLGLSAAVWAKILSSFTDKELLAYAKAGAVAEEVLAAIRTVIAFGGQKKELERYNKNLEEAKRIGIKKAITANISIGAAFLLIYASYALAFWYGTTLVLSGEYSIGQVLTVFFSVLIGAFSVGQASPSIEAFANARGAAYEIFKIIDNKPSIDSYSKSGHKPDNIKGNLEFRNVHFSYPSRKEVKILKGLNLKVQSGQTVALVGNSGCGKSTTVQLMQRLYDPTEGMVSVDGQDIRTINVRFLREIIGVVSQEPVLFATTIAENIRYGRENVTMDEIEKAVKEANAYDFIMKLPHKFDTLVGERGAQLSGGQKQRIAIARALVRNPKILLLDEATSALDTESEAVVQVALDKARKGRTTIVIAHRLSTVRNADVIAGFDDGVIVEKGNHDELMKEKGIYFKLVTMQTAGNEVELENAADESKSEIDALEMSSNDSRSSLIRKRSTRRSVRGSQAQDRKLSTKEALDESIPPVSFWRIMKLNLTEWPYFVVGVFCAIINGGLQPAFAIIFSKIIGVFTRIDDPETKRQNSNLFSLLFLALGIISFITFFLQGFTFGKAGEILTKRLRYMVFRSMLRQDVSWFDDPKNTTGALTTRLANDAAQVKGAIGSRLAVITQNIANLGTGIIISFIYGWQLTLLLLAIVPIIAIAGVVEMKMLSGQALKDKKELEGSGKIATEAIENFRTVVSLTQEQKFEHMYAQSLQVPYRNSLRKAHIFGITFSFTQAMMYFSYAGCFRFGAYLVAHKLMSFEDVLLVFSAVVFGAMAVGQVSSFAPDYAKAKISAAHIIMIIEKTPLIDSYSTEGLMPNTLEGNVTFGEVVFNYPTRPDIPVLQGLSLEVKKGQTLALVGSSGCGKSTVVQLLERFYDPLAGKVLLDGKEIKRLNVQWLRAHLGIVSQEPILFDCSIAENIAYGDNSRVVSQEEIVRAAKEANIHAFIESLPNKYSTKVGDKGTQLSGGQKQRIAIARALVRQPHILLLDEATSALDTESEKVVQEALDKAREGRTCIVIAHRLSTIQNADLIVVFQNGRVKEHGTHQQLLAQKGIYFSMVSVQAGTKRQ
T1 sequence (P33527 whole entry): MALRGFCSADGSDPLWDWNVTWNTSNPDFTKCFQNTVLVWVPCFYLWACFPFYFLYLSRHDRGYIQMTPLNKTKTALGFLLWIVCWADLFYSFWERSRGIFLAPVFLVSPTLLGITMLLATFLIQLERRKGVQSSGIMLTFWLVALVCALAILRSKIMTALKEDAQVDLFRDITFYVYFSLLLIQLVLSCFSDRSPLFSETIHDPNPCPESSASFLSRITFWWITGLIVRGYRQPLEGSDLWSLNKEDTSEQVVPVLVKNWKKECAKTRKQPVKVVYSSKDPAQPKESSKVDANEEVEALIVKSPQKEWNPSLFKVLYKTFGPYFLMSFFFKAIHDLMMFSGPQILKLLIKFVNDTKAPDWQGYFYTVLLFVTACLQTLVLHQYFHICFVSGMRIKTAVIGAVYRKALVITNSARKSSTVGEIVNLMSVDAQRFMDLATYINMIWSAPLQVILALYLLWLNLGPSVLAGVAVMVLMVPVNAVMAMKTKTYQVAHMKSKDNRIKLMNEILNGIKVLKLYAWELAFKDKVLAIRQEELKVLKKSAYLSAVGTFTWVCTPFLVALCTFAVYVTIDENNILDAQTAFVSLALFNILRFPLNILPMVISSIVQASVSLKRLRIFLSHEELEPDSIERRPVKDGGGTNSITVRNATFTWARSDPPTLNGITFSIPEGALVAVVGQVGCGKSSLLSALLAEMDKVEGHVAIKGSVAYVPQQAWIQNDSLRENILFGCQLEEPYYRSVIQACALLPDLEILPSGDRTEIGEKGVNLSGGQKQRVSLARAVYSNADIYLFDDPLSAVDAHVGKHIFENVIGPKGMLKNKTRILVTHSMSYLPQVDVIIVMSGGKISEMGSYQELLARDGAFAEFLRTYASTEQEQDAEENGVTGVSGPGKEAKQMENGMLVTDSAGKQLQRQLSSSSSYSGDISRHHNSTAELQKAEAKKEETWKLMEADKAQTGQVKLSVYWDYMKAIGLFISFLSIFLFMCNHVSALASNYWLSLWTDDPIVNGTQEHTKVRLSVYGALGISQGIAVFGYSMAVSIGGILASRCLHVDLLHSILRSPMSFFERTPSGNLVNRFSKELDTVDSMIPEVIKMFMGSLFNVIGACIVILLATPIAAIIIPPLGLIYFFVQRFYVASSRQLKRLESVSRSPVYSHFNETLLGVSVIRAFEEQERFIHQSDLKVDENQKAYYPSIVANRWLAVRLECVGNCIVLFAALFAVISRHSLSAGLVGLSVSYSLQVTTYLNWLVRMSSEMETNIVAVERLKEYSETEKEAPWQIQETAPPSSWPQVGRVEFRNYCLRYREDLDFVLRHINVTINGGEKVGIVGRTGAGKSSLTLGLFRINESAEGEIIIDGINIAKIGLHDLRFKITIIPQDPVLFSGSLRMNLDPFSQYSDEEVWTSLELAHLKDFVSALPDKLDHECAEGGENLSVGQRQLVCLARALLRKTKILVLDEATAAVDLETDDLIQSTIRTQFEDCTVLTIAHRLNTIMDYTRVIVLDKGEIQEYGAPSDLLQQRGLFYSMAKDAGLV
Sequence of ATP-dependent translocase ABCB1 (P08183 whole entry): as the sequence (P08183 whole entry) above

| Compound | inhibition at 1 µM [1] [%] | fold induction at 0.5 h [5] | inhibition at 30 µM [12] [%] | other results |
| --- | --- | --- | --- | --- |
| CN(C)c1ccc(-c2cc(-c3ccc(C(=O)N4CCCCC4)s3)cc(C(C)(C)C)[s+]2)cc1.F[P-](F)(F)(F)(F)F | 0 | 6.6 |  | Papp A-B at 1 h, 5 µM [2]: 0.56 ×10⁻⁶ cm/s; logD at 1 h [3]: 1.4; inhibition at 10 µM [4]: 59%; IC50 [6]: 18 µM; Ratio [7]: 4; Papp B-A at 1 h, 5 µM [8]: 2.2 ×10⁻⁶ cm/s |
| CC(C)(C)c1cc(-c2ccc(C(=O)O)s2)cc(C(C)(C)C)[te+]1 |  | < 1.4 |  | inhibition at 5 µM [9]: 24%; IC50 [10]: 162 µM |
| CC(C)(C)c1cc(-c2ccc(C(=O)O)s2)cc(C(C)(C)C)[se+]1 |  | < 1.4 |  | inhibition at 5 µM [9]: 15%; IC50 [10]: 111 µM |
| CC(C)(C)c1cc(-c2ccccc2)cc(C(C)(C)C)[s+]1 |  | 2.9 | 33 | inhibition [11]: 1%; inhibition [13]: 0% |
| CN(C)c1ccc(-c2cc(-c3ccc(N(C)C)cc3)[se+]c(C(C)(C)C)c2)cc1 |  | 10.1 | 96 |  |
| CN(C)c1ccc(-c2cc(-c3ccc(C(=O)O)s3)cc(C(C)(C)C)[s+]2)cc1 |  | 13 | 96 |  |
| Nc1ccc(-c2cc(-c3ccc(N4CCOCC4)cc3)cc(-c3ccc(N)cc3)[te+]2)cc1 | 8 |  |  |  |
| Cc1cc(C(C)(C)C)[o+]c(C(C)(C)C)c1 |  |  | 0 |  |
| CCN(CC)C(=O)c1ccccc1-c1cc(C(C)(C)C)[te+]c(C(C)(C)C)c1 |  | 6.9 | 45 |  |
| CC(C)(C)c1cc(-c2ccccc2)cc(C(C)(C)C)[te+]1 |  | 1.5 | 34 |  |
| CN(C)c1ccc(-c2cc(-c3ccc(C(=S)N4CCCCC4)s3)cc(C(C)(C)C)[s+]2)cc1.[Cl-] | 36 | 5.2 | 93 | inhibition [11]: 74%; Papp A-B at 1 h, 5 µM [2]: 0.03 ×10⁻⁶ cm/s; logD at 1 h [3]: 2.1; inhibition at 10 µM [4]: 93%; IC50 [14]: 11.5 µM; IC50 [6]: 38 µM; Ratio [7]: 705; inhibition [13]: 31%; Papp B-A at 1 h, 5 µM [8]: 32 ×10⁻⁶ cm/s |
| CC(C)(C)c1cc(-c2ccccc2)cc(C(C)(C)C)[se+]1 | 0 | 1.4 |  |  |
| CCN(CC)C(=O)c1ccccc1-c1cc(C(C)(C)C)[se+]c(C(C)(C)C)c1 |  | 5.9 | 31 |  |
| CN(C)c1ccc(-c2cc(-c3ccc(C(=O)N4CCCCC4)s3)cc(-c3ccc(N(C)C)cc3)[s+]2)cc1.F[P-](F)(F)(F)(F)F | 18 | 6 |  | Papp A-B at 1 h, 5 µM [2]: 0.17 ×10⁻⁶ cm/s; logD at 1 h [3]: 2.1; inhibition at 10 µM [4]: 78%; IC50 [14]: 5.9 µM; IC50 [6]: 24 µM; Ratio [7]: 79; Papp B-A at 1 h, 5 µM [8]: 62 ×10⁻⁶ cm/s |
| CN(C)c1ccc(-c2cc(-c3ccccc3)cc(C(C)(C)C)[s+]2)cc1 |  | 6.9 | 50 |  |
| Cc1cc(-c2ccc(N(C)C)cc2)cc(-c2ccc(N(C)C)cc2)[se+]1 | 15 | 1.4 |  |  |
